Measurements from ChEMBL document CHEMBL1141070, “Synthesis and biological activity of flurbiprofen analogues as selective inhibitors of beta-amyloid(1)(-)(42) secretion” (J Med Chem, 2005).

Key:
[1] = molecular target: T1, Amyloid-beta precursor protein (Homo sapiens, UniProt P05067); details: at 100 µM
Target sequence in this assay (P05067 whole entry): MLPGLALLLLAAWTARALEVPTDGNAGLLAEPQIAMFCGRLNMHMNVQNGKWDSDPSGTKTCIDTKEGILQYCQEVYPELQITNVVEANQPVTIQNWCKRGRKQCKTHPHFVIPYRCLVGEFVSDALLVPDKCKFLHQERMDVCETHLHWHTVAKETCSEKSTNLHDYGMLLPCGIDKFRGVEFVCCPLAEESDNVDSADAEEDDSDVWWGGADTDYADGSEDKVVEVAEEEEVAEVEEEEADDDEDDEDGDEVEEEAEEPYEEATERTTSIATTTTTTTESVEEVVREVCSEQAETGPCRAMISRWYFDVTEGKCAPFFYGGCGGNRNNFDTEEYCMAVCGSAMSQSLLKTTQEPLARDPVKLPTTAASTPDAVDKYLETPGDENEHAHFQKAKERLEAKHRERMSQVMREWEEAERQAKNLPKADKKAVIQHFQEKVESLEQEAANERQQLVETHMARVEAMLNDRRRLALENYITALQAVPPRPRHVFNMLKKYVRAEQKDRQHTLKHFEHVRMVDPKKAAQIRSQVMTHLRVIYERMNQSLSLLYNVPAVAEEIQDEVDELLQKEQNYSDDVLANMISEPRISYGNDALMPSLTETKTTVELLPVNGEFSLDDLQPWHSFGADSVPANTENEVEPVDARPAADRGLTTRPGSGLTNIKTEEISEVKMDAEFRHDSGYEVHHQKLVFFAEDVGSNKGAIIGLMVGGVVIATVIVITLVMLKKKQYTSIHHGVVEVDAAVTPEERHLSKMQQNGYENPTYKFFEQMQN

[2] = molecular target: T2, Prostaglandin G/H synthase 1 (Rattus norvegicus, UniProt Q63921); test: Concentration required to inhibit cyclooxygenase-1 in rat blood
T2 sequence (Q63921 whole entry): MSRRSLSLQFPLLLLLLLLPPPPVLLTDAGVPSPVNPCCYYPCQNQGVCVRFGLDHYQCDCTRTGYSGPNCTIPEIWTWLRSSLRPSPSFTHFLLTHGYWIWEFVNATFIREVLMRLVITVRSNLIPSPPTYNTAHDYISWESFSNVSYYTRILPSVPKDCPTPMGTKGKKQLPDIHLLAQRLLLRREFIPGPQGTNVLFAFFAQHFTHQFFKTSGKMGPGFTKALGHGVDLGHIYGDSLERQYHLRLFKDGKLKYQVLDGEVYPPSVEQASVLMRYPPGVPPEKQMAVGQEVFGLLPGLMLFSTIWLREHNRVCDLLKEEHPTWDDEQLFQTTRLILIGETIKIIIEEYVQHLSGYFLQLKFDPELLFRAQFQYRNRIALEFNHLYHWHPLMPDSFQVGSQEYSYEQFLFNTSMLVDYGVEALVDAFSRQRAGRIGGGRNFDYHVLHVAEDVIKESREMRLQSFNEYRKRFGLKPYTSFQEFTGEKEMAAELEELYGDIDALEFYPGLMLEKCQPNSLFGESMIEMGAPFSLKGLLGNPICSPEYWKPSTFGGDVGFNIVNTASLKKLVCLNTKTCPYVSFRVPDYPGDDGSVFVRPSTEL
In short: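 Fresh rat whole blood was preincubated 1 h at 37 °C with compound (100 μM or a concentration series; DMSO 0.3% final). It was then stimulated 30 min with the Ca²⁺ ionophore A23187. Thromboxane B2 in the plasma was measured by radioimmunoassay.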

[3] = molecular target: T1, Amyloid-beta precursor protein; test: Inhibitory concentration against beta-amyloid-42 (Abeta42) secretion was evaluated in human neuroglioma cells (H4-APP695NL); type: functional, cell-based
In short: (§1)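 H4-APP695NL human neuroglioma cells (APP695 Swedish K595N/M596L) seeded at 2 × 10^5/well and grown 24 h to confluence. Increasing compound concentrations added overnight; DMSO 1% as vehicle. Supernatant Aβ42 or Aβ40 measured by electrochemiluminescence immunoassay: biotinylated 4G8 plus C-terminus-specific rabbit antibodies, captured on streptavidin beads.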
Target sequence in this assay (P05067 18-770 limits assumed): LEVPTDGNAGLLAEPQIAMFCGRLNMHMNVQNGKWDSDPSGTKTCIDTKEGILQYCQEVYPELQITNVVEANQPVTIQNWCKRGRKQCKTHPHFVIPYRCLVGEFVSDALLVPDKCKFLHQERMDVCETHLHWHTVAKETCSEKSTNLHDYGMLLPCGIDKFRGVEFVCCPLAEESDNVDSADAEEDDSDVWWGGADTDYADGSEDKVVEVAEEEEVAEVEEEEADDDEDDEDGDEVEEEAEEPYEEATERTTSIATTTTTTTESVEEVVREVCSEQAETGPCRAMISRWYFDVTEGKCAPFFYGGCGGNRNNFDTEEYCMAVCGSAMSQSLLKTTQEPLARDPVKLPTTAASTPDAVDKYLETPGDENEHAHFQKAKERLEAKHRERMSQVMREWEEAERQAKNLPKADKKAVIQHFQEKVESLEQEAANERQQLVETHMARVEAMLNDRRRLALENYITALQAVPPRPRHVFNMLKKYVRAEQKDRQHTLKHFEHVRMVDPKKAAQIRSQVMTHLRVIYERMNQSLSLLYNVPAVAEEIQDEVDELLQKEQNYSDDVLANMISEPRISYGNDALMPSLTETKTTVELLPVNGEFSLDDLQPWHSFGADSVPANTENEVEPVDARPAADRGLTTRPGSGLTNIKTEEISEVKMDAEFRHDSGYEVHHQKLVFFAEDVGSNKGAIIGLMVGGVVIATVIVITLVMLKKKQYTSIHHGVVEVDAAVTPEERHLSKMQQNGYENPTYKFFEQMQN

[4] = molecular target: T1, Amyloid-beta precursor protein; test: (§2) Concentration required to inhibit A beta 40 peptide 100 uM
In short: as §1
Target sequence in this assay (P05067 whole entry): as the sequence (P05067 whole entry) above

[5] = In vivo steady state metabolic clearance of the compound; details: rat
[6] = Concentration ratio in cerebrospinal fluid and plasma; details: rat
[7] = molecular target: T1, Amyloid-beta precursor protein; test: Concentration required to inhibit A beta 40 peptide at 100 uM
In short: as §1
Target sequence in this assay (P05067 whole entry): as above

Cytochrome P450 2C9 = Cytochrome P450 2C9 (Homo sapiens, UniProt P11712); test: Interaction with human cytochrome P450 isoform 2C9 expressed in baculovirus-insect cells; type: ADME
In short: (§3)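 Microsomes from baculovirus-insect cells expressing human CYP1A2, 2C9, 2C19, 2D6 or 3A4. Compound serially diluted with an NADPH-regenerating mix (16.3 μM NADP+, 0.83 mM glucose-6-phosphate, 0.83 mM MgCl2, 0.4 U/mL G6PDH). Pre-warmed 10 min at 37 °C, then isoform-specific substrate added in 0.35 M potassium phosphate pH 7.4. Fluorometric read-out; IC50 by nonlinear regression.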

Cytochrome P450 2C19 = Cytochrome P450 2C19 (Homo sapiens, UniProt P33261); test: Interaction with human cytochrome P450 isoform 2C19 expressed in baculovirus-insect cells; type: ADME
In short: as §3

[8] = molecular target: T3, Prostaglandin G/H synthase 1 (Rattus norvegicus) (UniProt Q63921); test: Percent inhibition against cyclooxygenase-1 at 100 uM in rat blood
T3 sequence (whole entry): T2 sequence (Q63921 whole entry)
In short: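 Fresh rat whole blood preincubated 1 h at 37 °C with compound (100 μM) or DMSO (0.3% final). Stimulated 30 min with A23187 calcium ionophore; plasma thromboxane B2 measured by radioimmunoassay.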

Cytochrome P450 3A4 = Cytochrome P450 3A4 (Homo sapiens, UniProt P08684); test: Interaction with human cytochrome P450 isoform 3A4 expressed in baculovirus-insect cells; type: ADME
In short: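 Supersome microsomes from baculovirus-insect cells expressing human CYP1A2, 2C9, 2C19, 2D6 or 3A4 were used with isoform-specific fluorogenic substrates. Compounds were serially diluted with an NADP⁺/glucose-6-phosphate regenerating system in 0.35 M potassium phosphate, pH 7.4. Plates were prewarmed 10 min at 37 °C, reactions stopped with acetonitrile/Tris, and fluorescence read. IC50 was obtained by nonlinear regression.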

[9] = Intestinal drug absorption was estimated in vitro using human colon adenocarcinoma (Caco-2) cell monolayers; type: ADME
In short: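 Caco-2 monolayers on polycarbonate Transwell inserts, 2 h at 37 °C. Apical and basolateral solutions analysed by LC-MS/MS (SRM). Papp = Cb·Vb/(C0·A·t).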

[10] = Concentration ratio in cerebrospinal fluid and plasma; below lower limit of quantitation; details: rat
CYP2C19 = CYP2C19 (Homo sapiens, UniProt P33261); test: Interaction with human cytochrome P450 isoform 2C19 expressed in baculovirus-insect cells at 100 uM; type: ADME
In short: as §3

[11] = molecular target: T1, Amyloid-beta precursor protein; test: Concentration required to inhibit A beta 40 peptide
In short: as §1
Target sequence in this assay (P05067 whole entry): as above

CYP2C9 = CYP2C9 (Homo sapiens, UniProt P11712); test: Interaction with human cytochrome P450 isoform 2C9 expressed in baculovirus-insect cells at 100 uM; type: ADME
In short: as §3

CYP3A4 = CYP3A4 (Homo sapiens, UniProt P08684); test: Interaction with human cytochrome P450 isoform 3A4 expressed in baculovirus-insect cells at 100 uM; type: ADME
In short: as §3

CYP1A2 = molecular target: T4, CYP1A2 (Homo sapiens, UniProt P05177); test: Interaction with human cytochrome P450 isoform 1A2 expressed in baculovirus-insect cells at 100 uM; type: ADME
T4 sequence (P05177 whole entry): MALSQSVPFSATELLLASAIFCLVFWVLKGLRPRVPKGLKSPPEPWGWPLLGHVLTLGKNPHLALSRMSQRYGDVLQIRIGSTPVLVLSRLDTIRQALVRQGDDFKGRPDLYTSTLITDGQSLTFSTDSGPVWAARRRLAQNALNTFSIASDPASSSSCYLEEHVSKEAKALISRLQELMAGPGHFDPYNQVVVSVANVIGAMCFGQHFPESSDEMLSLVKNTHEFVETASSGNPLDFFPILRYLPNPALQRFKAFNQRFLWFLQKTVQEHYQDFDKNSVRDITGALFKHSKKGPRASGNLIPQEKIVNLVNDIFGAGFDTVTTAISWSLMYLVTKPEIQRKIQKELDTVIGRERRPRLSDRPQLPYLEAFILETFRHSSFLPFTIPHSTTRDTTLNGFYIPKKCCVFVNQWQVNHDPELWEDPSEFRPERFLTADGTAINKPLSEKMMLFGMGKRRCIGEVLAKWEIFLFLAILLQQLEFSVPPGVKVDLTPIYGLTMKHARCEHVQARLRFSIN
In short: as §3

CYP2D6 = CYP2D6 (Homo sapiens, UniProt P10635); test: Interaction with human cytochrome P450 isoform 2D6 expressed in baculovirus-insect cells at 100 uM; type: ADME
In short: as §3

[12] = molecular target: T1, Amyloid-beta precursor protein; test: as §2; remark: listed apart in the source
Target sequence in this assay (P05067 whole entry): as the sequence (P05067 whole entry) above

[13] = molecular target: T1, Amyloid-beta precursor protein; test: Concentration required to inhibit A beta 40 peptide 100 um
Target sequence in this assay (P05067 whole entry): as the sequence (P05067 whole entry) above

Chain of Cytochrome P450 2C9 (P11712 whole entry, canonical isoform): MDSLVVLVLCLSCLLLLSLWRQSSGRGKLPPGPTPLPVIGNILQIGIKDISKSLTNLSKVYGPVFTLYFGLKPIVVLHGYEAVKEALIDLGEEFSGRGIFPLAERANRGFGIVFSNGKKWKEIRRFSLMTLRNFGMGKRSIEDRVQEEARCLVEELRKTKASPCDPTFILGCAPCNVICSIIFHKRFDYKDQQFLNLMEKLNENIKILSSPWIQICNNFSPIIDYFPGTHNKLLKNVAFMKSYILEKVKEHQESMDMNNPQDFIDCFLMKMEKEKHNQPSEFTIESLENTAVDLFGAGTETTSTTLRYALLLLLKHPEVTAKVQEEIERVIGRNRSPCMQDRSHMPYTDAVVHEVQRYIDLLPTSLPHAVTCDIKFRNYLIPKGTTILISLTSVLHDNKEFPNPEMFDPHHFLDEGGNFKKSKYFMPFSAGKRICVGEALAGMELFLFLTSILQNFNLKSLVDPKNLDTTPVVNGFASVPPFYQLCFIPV
Chain of Cytochrome P450 3A4 (P08684 whole entry, canonical isoform): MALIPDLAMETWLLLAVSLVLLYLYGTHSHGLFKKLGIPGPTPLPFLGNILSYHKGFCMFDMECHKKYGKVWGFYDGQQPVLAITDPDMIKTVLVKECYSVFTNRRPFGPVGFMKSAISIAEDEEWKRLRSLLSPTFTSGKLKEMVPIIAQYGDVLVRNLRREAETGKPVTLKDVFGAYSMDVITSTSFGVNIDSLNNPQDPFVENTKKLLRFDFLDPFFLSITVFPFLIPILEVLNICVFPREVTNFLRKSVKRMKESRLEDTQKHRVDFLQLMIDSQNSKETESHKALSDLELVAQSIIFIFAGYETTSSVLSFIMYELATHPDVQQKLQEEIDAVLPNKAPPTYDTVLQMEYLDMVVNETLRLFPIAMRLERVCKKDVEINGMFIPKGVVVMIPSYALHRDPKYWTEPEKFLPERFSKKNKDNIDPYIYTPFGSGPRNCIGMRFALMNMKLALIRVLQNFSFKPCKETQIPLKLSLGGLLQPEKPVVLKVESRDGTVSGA
Chain of Cytochrome P450 2C19 (P33261 whole entry, canonical isoform): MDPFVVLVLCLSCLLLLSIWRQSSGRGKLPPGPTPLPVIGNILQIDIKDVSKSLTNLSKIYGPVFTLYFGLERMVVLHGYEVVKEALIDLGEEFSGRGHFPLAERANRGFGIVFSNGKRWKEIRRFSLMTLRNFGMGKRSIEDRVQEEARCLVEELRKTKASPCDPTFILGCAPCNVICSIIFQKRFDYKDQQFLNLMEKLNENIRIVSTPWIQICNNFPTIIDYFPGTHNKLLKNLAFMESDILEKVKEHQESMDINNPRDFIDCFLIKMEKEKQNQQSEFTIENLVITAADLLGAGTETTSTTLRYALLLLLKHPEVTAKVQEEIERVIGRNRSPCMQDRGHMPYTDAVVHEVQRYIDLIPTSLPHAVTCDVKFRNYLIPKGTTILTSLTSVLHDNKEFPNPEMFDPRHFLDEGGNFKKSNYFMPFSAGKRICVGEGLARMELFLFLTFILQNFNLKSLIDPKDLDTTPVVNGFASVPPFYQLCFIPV
Chain of CYP2C19 (P33261 whole entry, canonical isoform): as above
Chain of CYP2D6 (P10635 whole entry, canonical isoform): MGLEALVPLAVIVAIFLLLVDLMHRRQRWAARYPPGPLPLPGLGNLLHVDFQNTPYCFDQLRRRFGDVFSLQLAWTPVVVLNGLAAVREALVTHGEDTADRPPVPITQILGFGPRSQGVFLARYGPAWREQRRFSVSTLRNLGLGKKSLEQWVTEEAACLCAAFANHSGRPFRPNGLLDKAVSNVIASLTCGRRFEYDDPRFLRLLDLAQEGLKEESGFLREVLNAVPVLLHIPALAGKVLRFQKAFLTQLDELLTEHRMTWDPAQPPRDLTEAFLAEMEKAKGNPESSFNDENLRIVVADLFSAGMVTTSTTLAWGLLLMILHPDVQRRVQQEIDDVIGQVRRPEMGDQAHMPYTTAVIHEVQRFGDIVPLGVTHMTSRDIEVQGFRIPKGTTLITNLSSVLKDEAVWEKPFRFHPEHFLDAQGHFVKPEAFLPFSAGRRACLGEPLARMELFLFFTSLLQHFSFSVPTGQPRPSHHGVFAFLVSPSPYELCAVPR
Chain of CYP2C9 (P11712 whole entry, canonical isoform): as the sequence (P11712 whole entry, canonical isoform) above
Chain of CYP3A4 (P08684 whole entry, canonical isoform): as the sequence (P08684 whole entry, canonical isoform) above

Structure (SMILES): CC(C(=O)O)c1ccc(-c2ccc(Cl)cc2)c(F)c1 (configuration not stated)
- inhibition [1]: 55%

Structure (SMILES): CC(C(=O)O)c1ccc(-c2cccc(Cl)c2)c(F)c1 (configuration not stated)
- inhibition [1]: 58%

Structure (SMILES): C[C@@H](C(=O)O)c1ccc(-c2ccccc2)c(F)c1 [TARENFLURBIL]
- IC50 [2]: 44 µM
- IC50 [3]: 280 µM

Structure (SMILES): CC(C(N)=O)c1ccc(-c2cc(Cl)cc(Cl)c2)c(F)c1 (configuration not stated)
- inhibition [1]: 70%
- IC50 [4]: 12 µM
- Clearance [5]: 193 mL/h
- Ratio [6]: 19%
- IC50 [3]: 64 µM

Structure (SMILES): COC(=O)C(C)c1ccc(-c2cc(Cl)cc(Cl)c2)c(F)c1 (configuration not stated)
- inhibition [7]: 45%

Structure (SMILES): CC(C(=O)O)c1ccc(-c2ccc(-c3ccc(O)cc3)cc2)c(F)c1 (configuration not stated)
- IC50 (Cytochrome P450 2C9): 4.7 µM
- inhibition [1]: 75%
- IC50 (Cytochrome P450 2C19): 58 µM
- Clearance [5]: 85 mL/h
- Ratio [6]: 1.1%
- inhibition [8]: 17%
- IC50 [3]: 35 µM
- IC50 (Cytochrome P450 3A4): 74 µM
- Papp [9]: > 5 ×10⁻⁶ cm/s

Structure (SMILES): O=C(O)C1(c2ccc(-c3ccc(C4CCOCC4)cc3)c(F)c2)CC1
- inhibition [1]: 52%
- Clearance [5]: 39 mL/h
- Ratio [10]: Below LLOQ

Structure (SMILES): CC(C(=O)NO)c1ccc(-c2ccc(C(F)(F)F)cc2)c(F)c1 (configuration not stated)
- inhibition [1]: 31%

Structure (SMILES): CC(C(=O)O)c1ccc(-c2ccc(Cl)c(Cl)c2)c(F)c1 (configuration not stated)
- inhibition [1]: 87%
- inhibition at 100 µM (CYP2C19): > 50%
- inhibition [8]: 78%
- IC50 [3]: 75 µM
- Papp [9]: > 5 ×10⁻⁶ cm/s

Structure (SMILES): Cc1ccc(-c2ccc(C(C)C(=O)O)cc2F)cc1 (configuration not stated)
- inhibition [1]: 44%

Structure (SMILES): O=C(O)C1(c2ccc(-c3ccc(-c4ccc(O)cc4)c(F)c3)c(F)c2)CC1
- inhibition [1]: 80%
- IC50 (Cytochrome P450 2C19): 74 µM
- Clearance [5]: 109 mL/h
- inhibition [8]: < 1%
- IC50 [3]: 33.6 µM
- IC50 [11]: 111 µM
- IC50 (Cytochrome P450 3A4): 58 µM
- Papp [9]: > 5 ×10⁻⁶ cm/s
- Ratio [10]: Below LLOQ

Structure (SMILES): CC(C(=O)O)c1ccc(-c2ccccc2C(F)(F)F)c(F)c1 (configuration not stated)
- inhibition [1]: 25%

Structure (SMILES): CC(c1ccc(-c2ccc(C(F)(F)F)cc2)c(F)c1)c1nnn[nH]1 (configuration not stated)
- inhibition [1]: 43%
- inhibition at 100 µM (CYP2C19): > 50%
- inhibition at 100 µM (CYP2C9): > 50%
- inhibition at 100 µM (CYP3A4): > 50%
- inhibition [8]: 9%
- inhibition at 100 µM (CYP1A2): > 50%
- inhibition at 100 µM (CYP2D6): > 50%
- IC50 [3]: 114 µM

Structure (SMILES): COc1ccc(-c2ccc(C(C)C(=O)O)cc2F)cc1 (configuration not stated)
- inhibition [1]: 67%
- IC50 (Cytochrome P450 2C19): 87 µM
- IC50 [3]: 67 µM
- Papp [9]: > 5 ×10⁻⁶ cm/s

Structure (SMILES): CC(C(=O)O)c1ccc(-c2ccc(C(F)(F)F)cc2)cc1 (configuration not stated)
- inhibition [1]: 2%

Structure (SMILES): O=C(O)C1(c2ccc(-c3ccc(-c4ccc(F)cc4)c(F)c3)c(F)c2)CC1
- IC50 (Cytochrome P450 2C9): 7 µM
- inhibition [1]: 75%
- IC50 (Cytochrome P450 2C19): 46 µM
- Clearance [5]: 8.1 mL/h
- Ratio [6]: 1.8%
- inhibition [12]: 32%
- inhibition [8]: 18%
- IC50 [3]: 57.9 µM
- IC50 (Cytochrome P450 3A4): 38 µM
- Papp [9]: < 1 ×10⁻⁶ cm/s

Structure (SMILES): CC(C)(C(=O)O)c1ccc(-c2ccc(C3CCCCC3)cc2)c(F)c1
- IC50 (Cytochrome P450 2C9): 28 µM
- inhibition [1]: 77%
- inhibition [13]: 47%
- inhibition [8]: 12%
- IC50 (Cytochrome P450 3A4): 59 µM
